Key:
Brain [1] = test: Drug uptake in rhesus monkey brain at 115.5 MBq, iv by PET analysis in presence of tariquidar; type: ADME, organism-based, Macaca mulatta; conditions: in vivo
Hippocampus [2] = test: Drug uptake in rhesus monkey hippocampus at 115.5 MBq, iv after >30 seconds by PET analysis; type: ADME, organism-based, Macaca mulatta; conditions: in vivo
How it was run: (§1)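 A single rhesus monkey, thiamylal induction then 1.5% isoflurane; 90 min 3D dynamic PET after transmission scan; [11C] tracer bolus via crural vein (115.5 MBq at baseline; 87.7 MBq after tariquidar 8 mg/kg iv over 10 min, 0.25 h before). ROIs on individual MRI; decay-corrected %SUV.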

[3] = Drug uptake in rhesus monkey cerebellum at 115.5 MBq, iv after >30 seconds by PET analysis; type: ADME, organism-based, Macaca mulatta; conditions: in vivo; how it was run: as §1
[4] = Drug uptake in rhesus monkey neocortex at 115.5 MBq, iv after >30 seconds by PET analysis; type: ADME, organism-based, Macaca mulatta; conditions: in vivo; how it was run: as §1
[5] = Drug uptake in rhesus monkey cerebellum at 115.5 MBq, iv after 30 seconds by PET analysis; type: ADME, organism-based, Macaca mulatta; conditions: in vivo, 0.5 min; how it was run: as §1
Hippocampus [6] = test: Drug uptake in rhesus monkey hippocampus at 115.5 MBq, iv after 30 seconds by PET analysis; type: ADME, organism-based, Macaca mulatta; conditions: in vivo, 0.5 min; how it was run: as §1
Thalamus [7] = test: Drug uptake in P-gp-knockout rat thalamus at 78.7 to 189.8 MBq, iv after 90 mins by PET analysis in presence of 10 mg/kg, po unlabeled compound; type: ADME, organism-based; parameters: dose 10 mg/kg, route oral; conditions: in vivo, 1.5 h
How it was run: (§2)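 Male Mdr1a-knockout rats (410−500 g) under 1.5% isoflurane at 37 °C; [11C] tracer 78.7−189.8 MBq by tail vein. 90 min list-mode microPET scan with filtered back-projection; ROIs drawn on MRI template; decay-corrected %ID/mL, n = 3. Blocking: unlabeled compound 10 mg/kg po in 5% DMSO/10% cremophor in 10 mM HCl, given 1 h before tracer.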

[8] = Drug uptake in P-gp-knockout rat neocortex at 78.7 to 189.8 MBq, iv after 90 mins by PET analysis in presence of 10 mg/kg, po unlabeled compound; type: ADME, organism-based; parameters: dose 10 mg/kg, route oral; conditions: in vivo, 1.5 h; how it was run: as §2
Hippocampus [9] = test: Drug uptake in P-gp-knockout rat hippocampus at 78.7 to 189.8 MBq, iv after 90 mins by PET analysis in presence of 10 mg/kg, po unlabeled compound; type: ADME, organism-based; parameters: dose 10 mg/kg, route oral; conditions: in vivo, 1.5 h; how it was run: as §2
Cerebellum = test: Drug uptake in P-gp-knockout rat cerebellum at 78.7 to 189.8 MBq, iv after 90 mins by PET analysis in presence of 10 mg/kg, po unlabeled compound; type: ADME, organism-based; parameters: dose 10 mg/kg, route oral; conditions: in vivo, 1.5 h; how it was run: as §2
Thalamus [10] = test: Drug uptake in P-gp-knockout rat thalamus at 78.7 to 189.8 MBq, iv after 90 mins by PET analysis; type: ADME, organism-based; conditions: in vivo, 1.5 h; how it was run: as §2
[11] = Drug uptake in rhesus monkey neocortex at 115.5 MBq, iv after 30 seconds by PET analysis; type: ADME, organism-based, Macaca mulatta; conditions: in vivo, 0.5 min; how it was run: as §1
[12] = Metabolic stability in P-gp-knockout rat brain assessed as unmetabolized drug level at 330 MBq after 30 min by HPLC chromatogram analysis; type: ADME, tissue-based; conditions: read-out: Stability
How it was run: (§3)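 Mdr1a-knockout rat (450 g) given [11C] tracer 330 MBq iv and decapitated at 30 min. Plasma deproteinised with MeCN; half-brain homogenised in 50% aqueous MeCN and deproteinised. Supernatants run on C18 radio-HPLC (MeCN/H2O/TEA 5/5/0.01, 1.5 mL/min). Parent % = parent peak area/total peak area × 100, decay corrected; n = 1.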

[13] = Metabolic stability in P-gp-knockout rat plasma assessed as unmetabolized drug level at 330 MBq after 30 min by HPLC chromatogram analysis; type: ADME, cell-free; conditions: read-out: Stability; how it was run: as §3
Brain [14] = test: Ex vivo drug uptake in P-gp-knockout rat brain assessed as retention time at 330 MBq after 30 min by HPLC chromatogram analysis; type: ADME, tissue-based; conditions: 0.5 h; how it was run: as §3
Brain [15] = test: Ex vivo drug metabolism in P-gp-knockout rat brain assessed as retention time at 330 MBq after 30 min by HPLC chromatogram analysis; type: ADME, tissue-based; conditions: 0.5 h; how it was run: as §3
Hippocampus [16] = test: Drug uptake in P-gp-knockout rat hippocampus at 78.7 to 189.8 MBq, iv after 90 mins by PET analysis; type: ADME, organism-based; conditions: in vivo, 1.5 h; how it was run: as §2
[17] = Drug uptake in P-gp-knockout rat neocortex at 78.7 to 189.8 MBq, iv after 90 mins by PET analysis; type: ADME, organism-based; conditions: in vivo, 1.5 h; how it was run: as §2
[18] = Octanol-phosphate buffer partition coefficient, log D of the compound at pH 7.4 by Shake flask method; type: physicochemical
How it was run: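 [11C]-labelled compound (about 200 000 cpm) in n-octanol and 0.1 M PBS pH 7.4, vortexed 3 min at rt and centrifuged; weighed aliquots of each phase γ-counted, with the organic layer repartitioned until stable. log D = log(cpm/g octanol ÷ cpm/g PBS); triplicate.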

[19] = Ratio of flux ratio in pig LLC cells expressing MDR1 to flux ratio on pig LLC-PK1 cells; type: ADME, cell-based, Sus scrofa
How it was run: (§4)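 LLC-PK1 and LLC-MDR1 monolayers, 5 days post-seeding, preincubated 2 h at 37 °C in HBSS/10 mM HEPES. Compound added apically or basally, 2 h at 37 °C; opposite side assayed by LC-MS. Papp = Q/t/C0/A; FR = Papp(b→a)/Papp(a→b); corrected FR = FR(LLC-MDR1)/FR(LLC-PK1).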

LLC-PK1 = test: Flux ratio of permeability from apical to basolateral to basolateral to apical side in pig LLC-PK1 cells after 2 hrs; type: ADME, cell-based, Sus scrofa; conditions: llc-pk1, 2 h; how it was run: as §4
[20] = Flux ratio of permeability from apical to basolateral to basolateral to apical side in pig LLC cells expressing MDR1 after 2 hrs; type: ADME, cell-based, Sus scrofa; how it was run: as §4
Orexin receptor type 2 = target: T1, Orexin receptor type 2 (Homo sapiens, UniProt O43614); test: Displacement of [125I]-orexin-A from human OX2 receptor expressed in CHO cells after 30 mins by liquid scintillation counting analysis; type: cell-based
T1 sequence (O43614 whole entry): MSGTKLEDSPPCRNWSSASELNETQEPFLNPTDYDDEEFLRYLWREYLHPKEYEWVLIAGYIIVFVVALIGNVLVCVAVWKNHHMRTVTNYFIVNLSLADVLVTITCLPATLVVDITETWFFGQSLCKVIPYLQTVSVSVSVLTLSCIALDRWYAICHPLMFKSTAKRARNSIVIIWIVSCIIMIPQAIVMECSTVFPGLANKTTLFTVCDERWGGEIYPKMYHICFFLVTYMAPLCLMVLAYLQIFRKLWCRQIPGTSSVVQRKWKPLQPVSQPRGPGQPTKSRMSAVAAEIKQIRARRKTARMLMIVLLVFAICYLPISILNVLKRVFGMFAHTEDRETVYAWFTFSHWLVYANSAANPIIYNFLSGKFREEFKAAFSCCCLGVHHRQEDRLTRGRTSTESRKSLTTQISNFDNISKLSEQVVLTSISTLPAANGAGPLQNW
How it was run: (§5)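 CHO membranes expressing human OX1R or OX2R (5 μg protein) incubated 30 min at rt with compound and [125I]-orexin A (2 nM stock) in HEPES buffer pH 7.5 with MgCl2, CaCl2, BSA. Nonspecific binding with 10 μM orexin A. Wells washed with HEPES/525 mM NaCl and DPM counted. % inhibition from test, control and nonspecific counts; mean of three wells.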

[21] = target: T2, Orexin/Hypocretin receptor type 1 (Homo sapiens, UniProt O43613); test: Displacement of [125I]-orexin-A from human OX1 receptor expressed in CHO cells after 30 mins by liquid scintillation counting analysis; type: cell-based; how it was run: as §5
T2 sequence (O43613 whole entry): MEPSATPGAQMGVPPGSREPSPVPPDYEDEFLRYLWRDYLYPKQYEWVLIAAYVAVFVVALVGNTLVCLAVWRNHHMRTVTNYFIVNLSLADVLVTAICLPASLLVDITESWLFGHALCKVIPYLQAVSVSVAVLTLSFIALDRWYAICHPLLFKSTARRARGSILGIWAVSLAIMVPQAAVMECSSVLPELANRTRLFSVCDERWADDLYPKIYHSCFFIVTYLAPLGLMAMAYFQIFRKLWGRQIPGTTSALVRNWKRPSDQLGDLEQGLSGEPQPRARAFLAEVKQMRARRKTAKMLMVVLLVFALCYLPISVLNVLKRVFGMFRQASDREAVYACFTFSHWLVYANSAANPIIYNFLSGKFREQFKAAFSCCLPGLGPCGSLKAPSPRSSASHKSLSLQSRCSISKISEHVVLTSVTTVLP

Cc1ncc(OC[C@@]2(c3cccc(F)c3)C[C@H]2C(=O)Nc2ccc(F)cn2)c(CO[11CH3])n1
Drug uptake (Brain [1]): Active | Drug uptake (Hippocampus [2]): Not Active | Drug uptake [3]: Not Active | Drug uptake [4]: Not Active | Drug uptake [5]: Active | Drug uptake (Hippocampus [6]): Active | Drug uptake (Thalamus [7]): Active | Drug uptake [8]: Not Active | Drug uptake (Hippocampus [9]): Not Active | Drug uptake (Cerebellum): Not Active | Drug uptake (Thalamus [10]): Active | Drug uptake [11]: Active | remaining at 0.5 h [12]: 54% | remaining at 0.5 h [13]: 12% | Retention_time (Brain [14]): 5.2 min | Retention_time (Brain [15]): 2 min | Drug uptake (Hippocampus [16]): Active | Drug uptake [17]: Active | logD [18]: 2.97

Cc1ncc(OC[C@@]2(c3cccc(F)c3)C[C@H]2C(=O)Nc2ccc(C#N)cn2)c(C)n1
Ratio [19]: 1.76 | Ratio (LLC-PK1): 1.09 | Ratio [20]: 1.92 | Ki (Orexin receptor type 2): 5 nM | Ki [21]: 32 nM

Source: ChEMBL document CHEMBL2424641, “Synthesis and evaluation of novel radioligands for positron emission tomography imaging of the orexin-2 receptor” (J Med Chem, 2013)
